# Measurements of several laboratories.
# Lines come from different studies, so protocols differ.
SMILES,organism,test,test system,setting,endpoint,result
CNC(=S)NN=Cc1ccc(OC)cc1,Leishmania major,"parasite growth, MTT",,"72 h, promastigote",IC50,26.7 µM
Cc1ccc(Nc2cnnc3ccc(-c4ccc(N5CCN(C)CC5)cc4)cc23)cn1,Leishmania major,parasite growth,,"intracellular, amastigote",EC50,> 24 µM
C[C@@H]1[C@H](O)[C@@H](C)/C=C/C=C/C=C/C=C/C=C/C=C/C=C/[C@H](O[C@@H]2O[C@H](C)[C@@H](O)[C@H](N)[C@@H]2O)C[C@@H]2O[C@](O)(C[C@@H](O)C[C@@H](O)[C@H](O)CC[C@@H](O)C[C@@H](O)CC(=O)O[C@H]1C)C[C@H](O)[C@H]2C(=O)O,Aspergillus fumigatus,"microbial growth, broth dilution",AF293,48 h,MIC,0.5 µg/mL
CN1CCN(c2ccc(-c3ccc4nncc(Nc5cnccn5)c4c3)cc2)CC1,Leishmania major,parasite growth,,"intracellular, amastigote",EC50,> 13 µM
CC[C@H]1OC(=O)[C@H](C)[C@@H](O[C@H]2C[C@@](C)(OC)[C@@H](O)[C@H](C)O2)[C@H](C)[C@@H](O[C@@H]2O[C@H](C)C[C@H](N(C)C)[C@H]2O)[C@](C)(O)C[C@@H](C)/C(=N\OCOCCOC)[C@H](C)[C@@H](O)[C@]1(C)O,Enterococcus faecalis,"microbial growth, agar dilution",ATCC29212,,MIC,128 µg/mL
COc1ccc(Nc2cnnc3cc(-c4cnc(N5CCCN(C)CC5)nc4)ccc23)cc1Cl,Leishmania major,parasite growth,,"intracellular, amastigote",EC50,> 2.1 µM
C/C(=N\C(=S)/N=C(\C)c1c(O)c2ccccc2oc1=O)c1c(O)c2ccccc2oc1=O,Aspergillus glaucus,"microbial growth, broth dilution",,48 h,MIC,31.2 µg/mL
CC1(C)S[C@@H]2[C@H](NC(=O)[C@H](N)c3ccccc3)C(=O)N2[C@H]1C(=O)O,Enterococcus faecalis,"microbial growth, agar dilution",ATCC29212,,MIC,64 µg/mL
CN1CCCN(c2ncc(-c3ccc4nncc(Nc5cnccn5)c4c3)cn2)CC1,Leishmania major,parasite growth,,"intracellular, amastigote",EC50,> 24 µM
S=C(NN=Cc1ccc(Br)cc1)Nc1cccnc1,Leishmania major,"parasite growth, MTT",,"72 h, promastigote",IC50,891 µM
C/C(=N\c1nc(N)nc(/N=C(\C)c2c(O)c3ccccc3oc2=O)n1)c1c(O)c2ccccc2oc1=O,Aspergillus glaucus,"microbial growth, broth dilution",,48 h,MIC,31.2 µg/mL
CNC(=S)NN=Cc1ccc([N+](=O)[O-])cc1,Leishmania major,parasite growth,J774.A1,"72 h, intracellular, amastigote",IC50,177 µM
Cc1c2c(nn1C)CSCc1cc(n(C)n1)CSc1cc(c3ccccc3c1)OCCCc1c(C(=O)O)n(C)c3c-2c(Cl)ccc13,Enterococcus faecalis,"microbial growth, broth dilution",,clinical isolate,MIC50,25 µM
COc1ccc(Nc2cnnc3ccc(-c4cnc(N5CCCN(C)CC5)nc4)cc23)cc1Cl,Leishmania major,parasite growth,,"intracellular, amastigote",EC50,> 21 µM
CN[C@H](CC(C)C)C(=O)N[C@H]1C(=O)N[C@@H](CC(N)=O)C(=O)N[C@H]2C(=O)N[C@H]3C(=O)N[C@H](C(=O)N[C@H](C(=O)O)c4cc(O)cc(O)c4-c4cc3ccc4O)[C@H](O)c3ccc(c(Cl)c3)Oc3cc2cc(c3O[C@@H]2O[C@H](CO)[C@@H](O)[C@H](O)[C@H]2O[C@H]2C[C@](C)(N)[C@H](O)[C@H](C)O2)Oc2ccc(cc2Cl)[C@H]1O,Enterococcus faecalis,"microbial growth, broth dilution",,clinical isolate,MIC90,2 µg/mL
CCCCCCCCCCCC[N+](C)(C)Cc1ccccc1,Enterococcus faecalis,microbial growth,,,MIC,63 µM
CNC(=S)NN=Cc1ccc(OC)c(OC)c1,Leishmania major,"parasite growth, MTT",,"72 h, promastigote",IC50,54.3 µM
COc1c(N2C[C@@H]3CCCN[C@@H]3C2)c(F)cc2c(=O)c(C(=O)O)cn(C3CC3)c12,Enterococcus faecalis,"microbial growth, broth dilution",,clinical isolate,MIC90,1 µg/mL
C[C@@H]1[C@H](O)[C@@H](C)/C=C/C=C/C=C/C=C/C=C/C=C/C=C/[C@H](O[C@@H]2O[C@H](C)[C@@H](O)[C@H](N)[C@@H]2O)C[C@@H]2O[C@](O)(C[C@@H](O)C[C@@H](O)[C@H](O)CC[C@@H](O)C[C@@H](O)CC(=O)O[C@H]1C)C[C@H](O)[C@H]2C(=O)O,Leishmania major,parasite growth,J774.A1,"72 h, intracellular, amastigote",IC50,17.5 µM
C/C(=N\N=C(/C)c1c(O)c2ccccc2oc1=O)c1c(O)c2ccccc2oc1=O,Aspergillus glaucus,"microbial growth, broth dilution",,48 h,MIC,31.2 µg/mL
COc1ccc(C=NNC(=S)Nc2cccnc2)cc1,Leishmania major,parasite growth,J774.A1,"72 h, intracellular, amastigote",IC50,892 µM
C=C[C@]1(C)C[C@@H](OC(=O)CS[C@@H]2C[C@H]3CC[C@@H](C2)N3C)[C@]2(C)[C@H](C)CC[C@]3(CCC(=O)[C@H]32)[C@@H](C)[C@@H]1O,Enterococcus faecalis,"microbial growth, agar dilution",ATCC29212,,MIC,128 µg/mL
C/C(=N\C(=N)/N=C(\C)c1c(O)c2ccccc2oc1=O)c1c(O)c2ccccc2oc1=O,Aspergillus glaucus,"microbial growth, broth dilution",,48 h,MIC,125 µg/mL
CN1CCN(c2ccc(-c3ccc4nncc(Nc5ncccn5)c4c3)cc2)CC1,Leishmania major,parasite growth,,"intracellular, amastigote",EC50,> 2.5 µM
CNC(=S)NN=Cc1ccc(C)cc1,Leishmania major,"parasite growth, MTT",,"72 h, promastigote",IC50,938 µM
OC(Cn1cncn1)(Cn1cncn1)c1ccc(F)cc1F,Aspergillus fumigatus,"microbial growth, broth dilution",,,MIC,4 µg/mL
COc1ccc(Nc2cnnc3ccc(-c4ccc(N5CCN(C)CC5)cc4)cc23)cc1Cl,Leishmania major,parasite growth,,"intracellular, amastigote",EC50,> 22 µM
CC(=O)NC[C@H]1CN(c2ccc(N3CCOCC3)c(F)c2)C(=O)O1,Enterococcus faecalis,"microbial growth, broth dilution",,clinical isolate,MIC90,1 µg/mL
COc1ccc(C=NNC(=S)Nc2cccnc2)cc1OC,Leishmania major,parasite growth,J774.A1,"72 h, intracellular, amastigote",IC50,886 µM
C/C(=N\CCNCC/N=C(\C)c1c(O)c2ccccc2oc1=O)c1c(O)c2ccccc2oc1=O,Aspergillus glaucus,"microbial growth, broth dilution",,48 h,MIC,31.2 µg/mL
CN1CCN(c2ncc(-c3ccc4nncc(Nc5cnccn5)c4c3)cn2)CC1,Leishmania major,parasite growth,,"intracellular, amastigote",EC50,> 5 µM
